# In article PMC5710753 (Biochemical pharmacology, 2017):
# Where two headings read alike, the source gives them in different places.
# Key:
# [1] = format: in vivo, cynomolgus monkeys; conditions: for time of maximal plasma level: after S230 30 mg/kg oral gavage
# Outline: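 Three monkeys were gavaged with 30 mg/kg (4.4 mL/kg) of an ethanol stock diluted into 10 volumes of 20 mM NaHCO3. Heparinized blood was taken predose and at 1–24 h, and plasma was stored at −80 °C. Plasma was treated with MeOH and an indole internal standard, then C18 solid-phase extracted. Quantitation used RP-HPLC-UV (60–80% MeOH, 0.02% HOAc) by peak-area ratio to the internal standard, with identities confirmed by LC-MS/MS.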
# [2] = biological target: T1, OXE receptor (Homo sapiens, UniProt Q8TDS5); experiment: Inhibition of 5-oxo-ETE-induced calcium mobilization in human neutrophils; format: cell-based
# Outline: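 Neutrophils isolated by dextran sedimentation and Ficoll-Paque centrifugation, loaded with indo-1 AM and held in a cuvette at 37 °C. Once baseline fluorescence was stable, the test compound was added, then 10 nM 5-oxo-ETE 2 min later, then digitonin (0.1% final) 1 min after that. Calcium response was read by spectrofluorometry.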
# [3] = Incubation with plasma or intact leukocytes; format: in vitro ADME
# [4] = oral racemic 230; cited from earlier work
# [5] = test system: OXE receptor; conditions: feline; cited from earlier work
# [6] = test system: OXE receptor; conditions: cited from earlier work
# [7] = monkey liver microsomes + NADPH; cited from earlier work
# [8] = biological target: T1, OXE receptor; conditions: S230 vs R230; cited from earlier work
# T1 sequence (Q8TDS5 whole entry): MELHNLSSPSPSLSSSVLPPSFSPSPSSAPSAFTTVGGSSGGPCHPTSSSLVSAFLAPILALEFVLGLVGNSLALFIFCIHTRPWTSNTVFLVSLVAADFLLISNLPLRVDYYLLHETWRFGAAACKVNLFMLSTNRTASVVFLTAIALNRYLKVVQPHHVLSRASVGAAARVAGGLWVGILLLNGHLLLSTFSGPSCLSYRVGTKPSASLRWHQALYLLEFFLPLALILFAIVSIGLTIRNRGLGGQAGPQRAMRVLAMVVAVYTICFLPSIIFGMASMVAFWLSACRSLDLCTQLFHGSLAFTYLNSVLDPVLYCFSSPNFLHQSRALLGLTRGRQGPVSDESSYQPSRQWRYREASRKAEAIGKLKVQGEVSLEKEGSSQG
compound,measurement,setting,value
"CC(O)CCCCc1c(C(=O)C[C@H](C)CC(=O)O)c2cc(Cl)ccc2n1C (stereo partly drawn) [ω2-OH-S230, (3S)-5-(5-chloro-2-(5-hydroxyhexyl)-1-methyl-1H-indol-3-yl)-3-methyl-5-oxopentanoate]",time of maximal plasma level,[1],≤ 4 h
"CCCCC[C@H](O)c1c(C(=O)C[C@H](C)CC(=O)O)c2cc(Cl)ccc2n1C [y1, (S)-5-(5-chloro-2-((S)-1-hydroxyhexyl)-1-methyl-1H-indol-3-yl)-3-methyl-5-oxopentanoic acid]",IC50,[2],1.6 ± 0.3 µM
same,Tmax,"[1]; female, cynomolgus monkey, plasma, po, 30 mg/kg",≤ 1 h
"CCCCCCc1c(C(=O)CC(C)CC(=O)O)c2cc(Cl)ccc2n1C (stereo not shown) [compound 230, 5-(5-chloro-2-hexyl-1-methyl-1H-indol-3-yl)-3-methyl-5-oxopentanoate]",formation of α-hydroxylation products,[3],Neither did we detect such products
same,maximal plasma concentration,[4],87 µM
same,antagonist activity in cats,[5],only a weak antagonist
same,antagonist activity in vitro in monkeys,[6],potent OXE receptor antagonist
same,formation of α-OH-230,[7],did not detect α-OH-230
"CCCCC[C@@H](O)c1c(C(=O)C[C@H](C)CC(=O)O)c2cc(Cl)ccc2n1C [x2, (S)-5-(5-chloro-2-((R)-1-hydroxyhexyl)-1-methyl-1H-indol-3-yl)-3-methyl-5-oxopentanoic acid]",IC50,[2],> 10 µM
same,peak area relative to the area of metabolite e,"[1]; all time points, plasma after S230 30 mg/kg oral, RP-HPLC",about 3%
"CCCCCCc1c(C(=O)C[C@H](C)CC(=O)O)c2cc(Cl)ccc2n1C [S230, (S)-5-(5-chloro-2-hexyl-1-methyl-1H-indol-3-yl)-3-methyl-5-oxopentanoate]",plasma concentration,[1]; 8 h after S230 30 mg/kg oral,greater than 1.5 μM
same,maximal plasma concentration,"[1]; S230 30 mg/kg oral gavage, at 1 h",32 µM
same,time of maximal plasma level,[1],≤ 1 h
same,plasma level as % of maximal concentration,[1]; by 4 h after S230 30 mg/kg oral,about 11%
same,plasma level as % of maximal concentration,[1]; by 8 h after S230 30 mg/kg oral,5%
same,potency relative to the R-enantiomer (R230),[8],over 400 times
